Results on 21 compounds are retold here after ChEMBL document CHEMBL1944585, “Design, synthesis, and evaluation of thiol-activated sources of sulfur dioxide (SO₂) as antimycobacterial agents” (J Med Chem, 2012).

A short description of data set [1]: Prodrug activation of compound assessed as sulphur dioxide formation at 100 uM after 30 mins in phosphate buffer at pH 7.4 by pararosaniline-based colorimetric assay in presence of cysteine. As to conditions: pH 7.4, 0.5 h. Put shortly: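 Sulfite detection: 900 μL p-rosaniline dye plus 50 μL saturated HgCl2 plus 50 μL sample, kept in the dark 15 min until violet colour developed, then absorbance read.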

The test system of data set [2] is Mycobacterium tuberculosis. The data set can be described thus: Antimycobacterial activity against Mycobacterium tuberculosis H37Rv by ten-fold serial dilution method. Format: functional. The method in brief: (§1)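 Agar dilution: ten-fold serial dilutions incorporated into Middlebrook 7H11 agar with OADC. Inoculum from fresh 7H11 slants, adjusted to 1 mg mL−1 wet weight in 0.05% Tween 80 saline, diluted 10−2 (approx. 10^7 cfu mL−1); 5 μL spotted per tube. 37 °C, read at 28 days. MIC = lowest concentration giving complete growth inhibition.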

Data set [3] deals with Mycobacterium tuberculosis. The data set can be described thus: Antimycobacterial activity against Mycobacterium tuberculosis H37Rv assessed as growth inhibition at 2 ug/ml by ten-fold serial dilution method in presence of cysteine. The data set is classed as functional, organism-based. Put shortly:
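Test material was a cysteine mixture in pH 7.4 buffer, taken about 2 h after mixing and tested at 2 μg mL−1. Run on 7H11-OADC agar against H37Rv: inoculum approx. 10^7 cfu mL−1, 5 μL spotted, 37 °C, read at 28 days for complete growth inhibition.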

The next data set relates to HEK293. The data set can be described thus: Cytotoxicity against human HEK293 cells after 72 hrs by XTT assay. The data set is classed as cell-based. As to conditions: HEK293, 72 h.
A short description of data set [4]: Selectivity index, ratio of IC50 for HEK293 cells to MIC for Mycobacterium tuberculosis H37Rv. Format: functional.
The nature of data set [5]: Prodrug activation of compound assessed as sulphur dioxide formation at 100 uM after 4 hrs in phosphate buffer at pH 7.4 by pararosaniline-based colorimetric assay in presence of cysteine. As to conditions: pH 7.4, 4 h.
The test system of data set [6] is Mycobacterium tuberculosis. Nature of the data set: Antimycobacterial activity against Mycobacterium tuberculosis H37Rv assessed as growth inhibition at 100 ug/ml by ten-fold serial dilution method. The data set is classed as functional, organism-based. The method in brief:
as §1

≈ marks a conversion by molar mass, not a printed value. Calls of active or inactive are those of the source. The calls are words filed in the database; no cut-off is given here.

Regarding `CN1CCN(S(=O)(=O)c2ccc([N+](=O)[O-])cc2[N+](=O)[O-])CC1`, the Drug degradation in data set [1] worked out at 88 µM. In data set [2], this compound came in with an MIC of 38 µM (≈ 12.6 µg/mL) and an MIC99 of 12.5 µg/mL (≈ 37.8 µM).

In the case of `O=[N+]([O-])c1ccc(S(=O)(=O)NCc2ccccc2)c([N+](=O)[O-])c1`, the Drug degradation in data set [1] stood at 100 µM. For the same compound, in data set [2], inhibition of growth (MIC) required 0.15 µM (≈ 0.0506 µg/mL) and the MIC99 was found to be 0.05 µg/mL (≈ 0.148 µM). For the same compound, the “growth inhibition (GI)” value in data set [3] is “inactive”. In the data set on HEK293, this compound showed an IC50 of 7 µM. Besides, the “Selectivity Index” value in data set [4] is 47.

For `O=S(=O)(NCc1ccccc1)c1ccccc1`, the Drug degradation in data set [1] was 0 µM; in data set [5] it was “Not Active”. The compound also registered an MIC in data set [2] of more than 100 µM. In data set [2], this compound came in with an MIC99 of more than 50 µg/mL.

In data set [2], `NCc1ccccc1` [BENZYLAMINE] gave an MIC of more than 250 µM and an MIC99 of more than 100 µg/mL.

As to `O=[N+]([O-])c1ccc(Cl)c([N+](=O)[O-])c1` [DINITROCHLOROBENZENE], in data set [1], the Drug degradation was 0 µM. In data set [2], this compound had an MIC of 30.8 µM (≈ 6.24 µg/mL) and an MIC99 of 6.25 µg/mL (≈ 30.9 µM).

On to `CNCc1ccccc1` [N-BENZYLMETHYLAMINE], for which, in data set [2], the MIC was more than 250 µM and the MIC99 is more than 100 µg/mL. Also, the “growth inhibition (GI)” value in data set [6] is “inactive”.

As for `O=[N+]([O-])c1ccc(S(=O)(=O)N2CCCCC2)c([N+](=O)[O-])c1`, the Drug degradation in data set [1] is 91 µM. Besides, in data set [2], it took 2.5 µM (≈ 0.788 µg/mL) to inhibit growth (MIC) and the MIC99 turned out to be 0.78 µg/mL (≈ 2.47 µM).

`O=[N+]([O-])c1ccc(NCc2ccccc2)c([N+](=O)[O-])c1`: the Drug degradation in data set [1] came out at 0 µM. In data set [2], this compound showed a minimum inhibitory concentration (MIC) of more than 250 µM and an MIC99 of more than 100 µg/mL.

As to `O=[N+]([O-])c1ccccc1S(=O)(=O)NCc1ccccc1`, in data set [1], the Drug degradation stood at 0 µM. For the same compound, the Drug degradation result in data set [5] is reported as “Not Active”. Further, in data set [2], the MIC was more than 100 µM and the MIC99 is more than 50 µg/mL.

Consider `O=[N+]([O-])c1ccc(S(=O)(=O)NCc2ccccc2)cc1`, for which the Drug degradation in data set [1] worked out at 0 µM. Besides, the Drug degradation entry in data set [5] is listed as “Not Active”. Further, in data set [2], the MIC is more than 100 µM and the MIC99 is more than 50 µg/mL.

With `COC(=O)C1CCCN1S(=O)(=O)c1ccc([N+](=O)[O-])cc1[N+](=O)[O-]` (stereo unspecified), the Drug degradation in data set [1] amounted to 83 µM. Besides, in data set [2], the lowest concentration to inhibit growth (MIC) was 35 µM (≈ 12.6 µg/mL) and the MIC99 was 12.5 µg/mL (≈ 34.8 µM).

In the case of `COc1ccc(NS(=O)(=O)c2ccc([N+](=O)[O-])cc2[N+](=O)[O-])cc1`, in data set [1], the Drug degradation was 79.5 µM. In data set [2], this compound registered an MIC of 4.4 µM (≈ 1.55 µg/mL) and an MIC99 of 1.56 µg/mL (≈ 4.42 µM).

In the case of `CCCN(Cc1ccccc1)S(=O)(=O)c1ccc([N+](=O)[O-])cc1[N+](=O)[O-]`, the Drug degradation in data set [1] was 88 µM. For the same compound, in data set [2], the minimal inhibitory concentration (MIC) turned out to be 8.25 µM (≈ 3.13 µg/mL) and the MIC99 stood at 3.13 µg/mL (≈ 8.25 µM).

Take `CS(=O)(=O)NCc1ccccc1`: the Drug degradation in data set [1] was 0 µM; in data set [5], “Not Active”. For the same compound, the MIC in data set [2] was more than 100 µM. The same compound had an MIC99 in data set [2] of more than 50 µg/mL.

Turning to `O=[N+]([O-])c1ccc(S(=O)(=O)Nc2ccccc2)c([N+](=O)[O-])c1`, the Drug degradation in data set [1] was determined as 55 µM. In data set [2], this compound had an MIC of 9.7 µM (≈ 3.14 µg/mL) and an MIC99 of 3.13 µg/mL (≈ 9.68 µM).

On to `NNC(=O)c1ccncc1` [ISONIAZID], for which, in data set [2], the MIC worked out at 0.37 µM (≈ 0.0507 µg/mL) and the MIC99 is 0.05 µg/mL (≈ 0.365 µM).

As to `O=[N+]([O-])c1ccc(S(=O)(=O)N2CCOCC2)c([N+](=O)[O-])c1`, the Drug degradation in data set [1] stood at 96 µM. In data set [2], this compound had a minimum inhibitory concentration (MIC) of 19.6 µM (≈ 6.22 µg/mL) and an MIC99 of 6.25 µg/mL (≈ 19.7 µM).

As for `O=[N+]([O-])c1ccc(S(=O)(=O)Nc2cccc(F)c2)c([N+](=O)[O-])c1`, the Drug degradation in data set [1] came to 24 µM. In data set [2], this compound gave an MIC of 73 µM (≈ 24.9 µg/mL) and an MIC99 of 25 µg/mL (≈ 73.3 µM).

With `COC(=O)C(C)NS(=O)(=O)c1ccc([N+](=O)[O-])cc1[N+](=O)[O-]` (stereo unspecified), the Drug degradation in data set [1] was 93 µM. In data set [2], 18.7 µM (≈ 6.23 µg/mL) was the least that counted as inhibitory (MIC) and the MIC99 turned out to be 6.25 µg/mL (≈ 18.8 µM).

Regarding `O=S([O-])[O-].[Na+].[Na+]`, the “growth inhibition (GI)” value in data set [6] is “inactive”.

With `CN(Cc1ccccc1)S(=O)(=O)c1ccc([N+](=O)[O-])cc1[N+](=O)[O-]`, the Drug degradation in data set [1] is 100 µM. In data set [2], this compound returned an MIC of 1.1 µM (≈ 0.386 µg/mL) and an MIC99 of 0.4 µg/mL (≈ 1.14 µM).
